Activity calls are given as the source filed them. No cut-off for these calls is given here.
Columns and labels:
HeLa = assay: Antiproliferative activity against human HeLa cells assessed as inhibition of cell proliferation measured after 48 hrs by CCK-8 assay; assay type: functional, cell-based
In short: (§1)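 RPMI-1640 with 10% FBS, 37 °C, 5% CO2. Cells seeded at 1-3 × 10^4/well and exposed to 0.00098–64 μM (nine 4-fold steps) or 0.1% DMSO vehicle for 48 h. CCK-8 then added for 4 h; absorbance read at 450 nm. IC50 taken from dose–response curves; mean ± SD of three independent experiments.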

MCF7 [1] = assay: Antiproliferative activity against human MCF7 cells assessed as inhibition of cell proliferation measured after 48 hrs by CCK-8 assay; assay type: functional, cell-based; details: MCF7, 48 h
A549 = assay: Antiproliferative activity against human A549 cells assessed as inhibition of cell proliferation measured after 48 hrs by CCK-8 assay; assay type: functional, cell-based; details: A549, 48 h; in short: as §1
HCT-116 = assay: Antiproliferative activity against human HCT-116 cells assessed as inhibition of cell proliferation measured after 48 hrs by CCK-8 assay; assay type: functional, cell-based; details: HCT-116, 48 h; in short: as §1
B16-F0 [2] = assay: Antiproliferative activity against mouse B16-F0 cells assessed as inhibition of cell proliferation measured after 48 hrs by CCK-8 assay; assay type: functional, cell-based; details: B16F0, 48 h; in short: as §1
B16-F0 [3] = assay: Induction of microtubule destabilization in mouse B16-F0 cells assessed as short and wrapped structure at 160 nM measured after 6 hrs by DAPI staining based immunofluorescent assay relative to control; assay type: cell-based
[4] = Metabolic stability in human liver microsomes assessed as half life in presence of NADPH at 0.5 uM measured after 4 hrs by LC/MS method; assay type: ADME, Microsome
[5] = Metabolic stability in mouse liver microsomes assessed as half life in presence of NADPH at 0.5 uM measured after 4 hrs by LC/MS method; assay type: ADME, Microsome
[6] = Inhibition of pig brain tubulin polymerization measured by light scattering based spectrophotometer method; assay type: tissue-based, Sus scrofa
In short: (§2)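 Porcine brain tubulin purified by three assembly/disassembly cycles and phosphocellulose chromatography. Mixed with graded compound concentrations in PEM (100 mM PIPES, 1 mM EGTA, 1 mM MgCl2) with 1 mM GTP and 5% glycerol. Polymerization followed at 37 °C by light scattering at 340 nm; variants ran at 30 °C, or with 5 min preincubation before GTP addition. IC50 reported.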

[7] = Binding affinity to pig brain tubulin at 30 degree C without preincubation; assay type: tissue-based, Sus scrofa; in short: as §2
[8] = Binding affinity to pig brain tubulin at 37 degree C without preincubation; assay type: tissue-based, Sus scrofa; in short: as §2
[9] = Binding affinity to pig brain tubulin at 37 degree C preincubated for 5 mins; assay type: tissue-based, Sus scrofa; in short: as §2
MCF7 [10] = assay: Induction of cell cycle arrest in human MCF7 cells assessed as accumulation of cells at G2/M phase measured after 48 hrs by FACS Calibur flow cytometry in relative to control; assay type: functional, cell-based
In short: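 MCF-7 cells plated for 24 h, then exposed to compound (5 or 10 nM; DMSO control) for 48 h. Fixed in 70% ethanol at 4 °C for 12 h, then RNase A and propidium iodide staining for 30 min. DNA content measured by flow cytometry.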

B16-F0 [11] = assay: Stabilization of microtubules in mouse B16-F0 cells at 40 nM measured after 6 hrs by DAPI staining based Immunofluorescent assay relative to control; assay type: cell-based
In short: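 Fixed in 4% paraformaldehyde, permeabilized with 0.5% Triton X-100 for 15 min, goat serum blocked. Anti-tubulin antibody 2 h at 4 °C, then fluorescent secondary antibody and DAPI nuclear counterstain. Imaged by confocal microscopy.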

B16-F0 [12] = assay: Antitumour activity against mouse B16-F0 cells transplanted in C57/BL mouse assessed as decrease in tumour weight at 10 mg/kg, ip measured after 16 days in relative to control; assay type: functional; design: scale not given: the % may be the effect or the level left; details: time 16 day
B16-F0 [13] = assay: Antitumour activity against mouse B16-F0 cells transplanted in C57/BL mouse assessed as decrease in tumour volume at 10 mg/kg, ip measured after 16 days in relative to control; assay type: functional; design: scale not given: the % may be the effect or the level left; details: time 16 day
[14] = Toxicity in C57/BL mouse […] with mouse B16-F0 cells assessed as body weight loss at 10 to 20 mg/kg, ip measured after 16 days in relative to control; assay type: organism-based; details: in vivo, 384 h, dose 10-20 mg/kg, time 16 day
[15] = Toxicity in C57/BL mouse […] with mouse B16-F0 cells assessed as liver histology at 10 to 20 mg/kg, ip measured after 16 days by H and E staining method in relative to control; assay type: organism-based; details: in vivo, 384 h, dose 10-20 mg/kg, time 16 day

Row | SMILES | IC50 (HeLa) [nM] | IC50 (MCF7 [1]) [nM] | IC50 (A549) [nM] | IC50 (HCT-116) [nM] | IC50 (B16-F0 [2]) [nM] | other results
1 | COc1cc(-c2cc3nccc(-c4cc(OC)c(OC)c(OC)c4)n3n2)cc(OC)c1OC | > 10000 | > 10000 | > 10000 | > 10000 | > 10000 | 
2 | COc1cc(-c2ccnc3cc(-c4ccc(F)cc4)nn23)cc(OC)c1OC | 5840 | 1280 | 3800 | 5030 | 4540 | 
3 | COc1cc(-c2ccnc3cc(-c4cccc(C#N)c4)nn23)cc(OC)c1OC | > 10000 | > 10000 | > 10000 | > 10000 | > 10000 | 
4 | COc1cc(-c2ccnc3cc(-c4cccc(C)c4)nn23)cc(OC)c1OC | 4230 | 1080 | 5730 | 6150 | 2220 | 
5 | Cn1ccc2cc(-c3cc4nccc(-c5ccc(F)cc5)n4n3)ccc21 | 5210 | 4580 | 3520 | 2160 | 4780 | 
6 | COc1cc(-c2ccnc3cc(-c4c[nH]c5ccccc45)nn23)cc(OC)c1OC | 195 | 85 | 29 | 35 | 40 | 
7 | CCOC(=O)c1ccc(-c2cc3nccc(-c4cc(OC)c(OC)c(OC)c4)n3n2)cc1 | > 10000 | > 10000 | > 10000 | > 10000 | > 10000 | 
8 | COc1cc2c(c(OC)c1OC)-c1ccc(OC)c(=O)cc1[C@@H](NC(C)=O)CC2 [COLCHICINE] | 81 | 18 | 107 | 42 | 87 | Activity (B16-F0 [3]): Active
9 | COc1cc(-c2ccnc3cc(-c4ccc5c(cnn5C)c4)nn23)cc(OC)c1OC | 97 | 279 | 233 | 2440 | 1470 | 
10 | COc1cc(-c2ccnc3cc(-c4ccc(Cl)cc4)nn23)cc(OC)c1OC | 1490 | 2320 | 3060 | 3340 | 4090 | 
11 | COc1cc(C(=O)c2csc(-c3ccccc3)n2)cc(OC)c1OC |  |  |  |  |  | half-life at 0.5 µM [4]: 17 min; half-life at 0.5 µM [5]: < 5 min
12 | COc1cc(-c2ccnc3cc(-c4cn(C(=O)OC(C)(C)C)c5ccccc45)nn23)cc(OC)c1OC | 3770 | 268 | 2060 | 5720 | 3070 | 
13 | COc1cc(-c2ccnc3cc(-c4ccc5ccn(C)c5c4)nn23)cc(OC)c1OC | 187 | 74 | 829 | 1040 | 657 | 
14 | COc1cc(-c2ccnc3cc(-c4ccc(N(C)C)cc4)nn23)cc(OC)c1OC | 378 | 44 | 1100 | 2050 | 702 | 
15 | COc1ccc(-c2cc3nccc(-c4cc(OC)c(OC)c(OC)c4)n3n2)cc1[N+](=O)[O-] | > 10000 | > 10000 | > 10000 | > 10000 | > 10000 | 
16 | COc1cc(-c2ccnc3cc(-c4ccc(C(C)=O)cc4)nn23)cc(OC)c1OC | 1810 | 5230 | 4100 | 4390 | 3930 | 
17 | COc1cc(-c2ccnc3cc(-c4ccc(C)c(C)c4)nn23)cc(OC)c1OC | 241 | 26 | 272 | 261 | 391 | 
18 | C=Cc1ccc(-c2cc3nccc(-c4cc(OC)c(OC)c(OC)c4)n3n2)cc1 | 882 | 193 | 1030 | 1060 | 788 | 

Row | SMILES | IC50 (HeLa) [nM] | IC50 (MCF7 [1]) [nM] | IC50 (A549) [nM] | IC50 (HCT-116) [nM] | IC50 (B16-F0 [2]) [nM] | other results
19 | COc1cc(-c2ccnc3cc(-c4ccccc4)nn23)cc(OC)c1OC | 458 | 254 | 208 | 3880 | 4730 | 
20 | CCn1c2ccccc2c2cc(-c3cc4nccc(-c5cc(OC)c(OC)c(OC)c5)n4n3)ccc21 | 160 | 242 | 643 | 1530 | 1800 | 
21 | COc1ccc(-c2cc3nccc(-c4cc(OC)c(OC)c(OC)c4)n3n2)cc1F | 236 | 183 | 545 | 2840 | 3950 | 
22 | COc1cc(-c2ccnc3cc(-c4cn(C)c5ccccc45)nn23)cc(OC)c1OC | 399 | 95 | 1340 | 762 | 185 | 
23 | COc1cc(-c2ccnc3cc(-c4ccc5cc[nH]c5c4)nn23)cc(OC)c1OC | 125 | 23 | 170 | 187 | 55 | 
24 | COc1cc(-c2ccnc3cc(-c4ccc(CO)cc4)nn23)cc(OC)c1OC | 456 | 1070 | 1100 | 861 | 1090 | 
25 | COc1cc(-c2cc3nccc(-c4c[nH]c5ccccc45)n3n2)cc(OC)c1OC | > 10000 | > 10000 | > 10000 | > 10000 | > 10000 | 
26 | COc1cc(-c2ccnc3cc(-c4ccc(C(F)(F)F)cc4)nn23)cc(OC)c1OC | 1840 | 2440 | 2070 | 1860 | 1770 | 
27 | COc1cc(-c2ccnc3cc(-c4ccc(C(C)(C)C)cc4)nn23)cc(OC)c1OC | > 10000 | > 10000 | > 10000 | > 10000 | > 10000 | 
28 | COc1ccc(-c2cc3nccc(-c4cc(OC)c(OC)c(OC)c4)n3n2)cc1N | 283 | 27 | 138 | 251 | 88 | 
29 | COc1cc(-c2ccnc3cc(-c4ccc(N5CCOCC5)cc4)nn23)cc(OC)c1OC | > 10000 | > 10000 | > 10000 | > 10000 | > 10000 | 
30 | COc1cc(-c2ccnc3c(-c4c[nH]c5ccccc45)cnn23)cc(OC)c1OC | > 10000 | > 10000 | > 10000 | > 10000 | > 10000 | 
31 | Cc1ccc(-c2cc3nccc(-c4ccc(F)cc4)n3n2)cc1 | > 10000 | > 10000 | > 10000 | > 10000 | > 10000 | 
32 | COc1cc(-c2ccnc3cc(-c4ccc5c(ccn5C)c4)nn23)cc(OC)c1OC | 19 | 3 | 15 | 39 | 48 | IC50 [6]: 6700 nM; IC50 [7]: 6400 nM; IC50 [8]: 6700 nM; IC50 [9]: 5700 nM; Activity (MCF7 [10]): Active; half-life at 0.5 µM [4]: 20 min; half-life at 0.5 µM [5]: 7 min
33 | CC(=O)O[C@H]1C(=O)[C@@]2(C)[C@H]([C@H](OC(=O)c3ccccc3)[C@]3(O)C[C@H](OC(=O)[C@H](O)[C@@H](NC(=O)c4ccccc4)c4ccccc4)C(C)=C1C3(C)C)[C@]1(OC(C)=O)CO[C@@H]1C[C@@H]2O [PACLITAXEL] | 41 |  |  |  | 21 | Activity (B16-F0 [11]): Active; Activity (B16-F0 [12]): 60.4%; Activity (B16-F0 [13]): 63.8%; Activity [14]: Non-Toxic; Activity [15]: Non-Toxic
34 | COc1cc(-c2ccnc3cc(-c4cnn(C)c4)nn23)cc(OC)c1OC | 1830 | 274 | 1150 | 2110 | 1240 | 
35 | COc1cc(-c2ccnc3cc(-c4cn(CO)c5ccccc45)nn23)cc(OC)c1OC | 103 | 19 | 167 | 128 | 93 | 
36 | COc1ccc(-c2cc3nccc(-c4cc(OC)c(OC)c(OC)c4)n3n2)cc1 | 373 | 125 | 376 | 404 | 1400 | 
